Results from ChEMBL document CHEMBL3525938, “Whole-body physiologically based pharmacokinetic model for nutlin-3a in mice after intravenous and oral administration” (Drug Metab Dispos, 2011).

Assays:
Plasma [1] = assay: Drug uptake in C57BL/6 mouse plasma at 10 mg/kg, iv as single dose measured at 24 hrs; type: ADME, organism-based; parameters: dose 10 mg/kg, route intravenous; details: in vivo
Method in brief: (§1)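 Plasma came from two studies in C57BL/6 mice. Study 1: single iv dose of 10 mg/kg or oral dose of 100 or 200 mg/kg, n = 5, blood by cardiac puncture at 0.5–48 h. Study 2 (males): iv 10 or 20 mg/kg, oral 50 or 100 mg/kg, serial plasma to 24 h (iv) or 16 h (oral). Plasma was separated at 12,000g for 5 min at 4°C and measured by LC-ESI-MS/MS.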

[2] = Drug uptake in C57BL/6 mouse vitreous humor at 50 to 200 mg/kg, po as single dose measured at 2 hrs; type: ADME, organism-based; parameters: dose 50-200 mg/kg, route oral; details: in vivo
Lung [3] = assay: Drug uptake in C57BL/6 mouse lung at 50 to 200 mg/kg, po as single dose measured at 2 hrs; type: ADME, organism-based; parameters: dose 50-200 mg/kg, route oral; details: in vivo
Plasma [4] = assay: Drug uptake in C57BL/6 mouse plasma at 50 to 200 mg/kg, po as single dose measured at 2 hrs; type: ADME, organism-based; parameters: dose 50-200 mg/kg, route oral; details: in vivo; method in brief: as §1
Liver [5] = assay: Drug uptake in C57BL/6 mouse liver at 10 mg/kg, iv as single dose measured at 24 hrs; type: ADME, organism-based; parameters: dose 10 mg/kg, route intravenous; details: in vivo
Method in brief: (§2)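 Adult C57BL/6 mice received a single bolus of 10 mg/kg by tail-vein iv injection or 100 or 200 mg/kg by oral gavage, with n = 5 per group and vehicle controls. Samples were taken at 0.5–48 h. Blood came by cardiac puncture under isoflurane, and tissues were dissected at the same time and frozen at −80°C. Tissues were homogenized in 5 mM ammonium formate, pH 7, and assayed by LC-ESI-MS/MS against matrix-matched standards.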

Spleen [6] = assay: Drug uptake in C57BL/6 mouse spleen at 10 mg/kg, iv as single dose measured at 24 hrs; type: ADME, organism-based; parameters: dose 10 mg/kg, route intravenous; details: in vivo; method in brief: as §2
[7] = Drug uptake in C57BL/6 mouse adrenal gland at 50 to 200 mg/kg, po as single dose measured at 2 hrs; type: ADME, organism-based; parameters: dose 50-200 mg/kg, route oral; details: in vivo
Liver [8] = assay: Drug uptake in C57BL/6 mouse liver at 50 to 200 mg/kg, po as single dose measured at 2 hrs; type: ADME, organism-based; parameters: dose 50-200 mg/kg, route oral; details: in vivo; method in brief: as §2
[9] = Drug uptake in C57BL/6 mouse adipose tissue at 10 mg/kg, iv as single dose measured at 24 hrs; type: ADME, organism-based; parameters: dose 10 mg/kg, route intravenous; details: in vivo
Lung [10] = assay: Drug uptake in C57BL/6 mouse lung at 10 mg/kg, iv as single dose measured at 24 hrs; type: ADME, organism-based; parameters: dose 10 mg/kg, route intravenous; details: in vivo
Brain [11] = assay: Drug uptake in C57BL/6 mouse brain at 10 mg/kg, iv as single dose measured at 24 hrs; type: ADME, organism-based; parameters: dose 10 mg/kg, route intravenous; details: in vivo; method in brief: as §2
Bone marrow [12] = assay: Drug uptake in C57BL/6 mouse bone marrow at 50 to 200 mg/kg, po as single dose measured at 2 hrs; type: ADME, organism-based; parameters: dose 50-200 mg/kg, route oral; details: in vivo; method in brief: as §2
Spleen [13] = assay: Drug uptake in C57BL/6 mouse spleen at 50 to 200 mg/kg, po as single dose measured at 2 hrs; type: ADME, organism-based; parameters: dose 50-200 mg/kg, route oral; details: in vivo; method in brief: as §2
[14] = Drug uptake in C57BL/6 mouse adipose tissue at 50 to 200 mg/kg, po as single dose measured at 2 hrs; type: ADME, organism-based; parameters: dose 50-200 mg/kg, route oral; details: in vivo
Muscle tissue [15] = assay: Drug uptake in C57BL/6 mouse muscle at 50 to 200 mg/kg, po as single dose measured at 2 hrs; type: ADME, organism-based; parameters: dose 50-200 mg/kg, route oral; details: in vivo
[16] = Fraction unbound in C57BL/6 mouse plasma at 300 uM up to 24 hrs by equilibrium dialysis method; type: ADME, cell-free
Method in brief: (§3)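 Equilibrium dialysis used male C57BL/6 plasma spiked with the drug against PBS across a 5-kDa membrane. The plate was rotated at 37°C under humidified 5% CO2 for 24 h, in triplicate. The plasma side was taken as bound and the PBS side as free, both measured by LC-MS/MS. Fraction unbound was calculated relative to total plasma concentration.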

[17] = Drug uptake in C57BL/6 mouse vitreous humor at 10 mg/kg, iv as single dose measured at 24 hrs; type: ADME, organism-based; parameters: dose 10 mg/kg, route intravenous; details: in vivo; method in brief: as §2
[18] = Drug uptake in C57BL/6 mouse adrenal gland at 10 mg/kg, iv as single dose measured at 24 hrs; type: ADME, organism-based; parameters: dose 10 mg/kg, route intravenous; details: in vivo
[19] = Fraction unbound in C57BL/6 mouse plasma at 0.1 uM up to 24 hrs by equilibrium dialysis method; type: ADME, cell-free; method in brief: as §3
Brain [20] = assay: Drug uptake in C57BL/6 mouse brain at 50 to 200 mg/kg, po as single dose measured at 2 hrs; type: ADME, organism-based; parameters: dose 50-200 mg/kg, route oral; details: in vivo; method in brief: as §2
Bone marrow [21] = assay: Drug uptake in C57BL/6 mouse bone marrow at 10 mg/kg, iv as single dose measured at 24 hrs; type: ADME, organism-based; parameters: dose 10 mg/kg, route intravenous; details: in vivo; method in brief: as §2
[22] = Cytotoxicity against doxorubicin-resistant human UKF-NB-3 cells after 96 hrs by MTT assay; type: functional, cell-based; details: UKF-NB-3, 96 h
Intestine [23] = assay: Drug uptake in C57BL/6 mouse intestine at 50 to 200 mg/kg, po as single dose measured at 2 hrs; type: ADME, organism-based; parameters: dose 50-200 mg/kg, route oral; details: in vivo
[24] = Ratio of drug level in blood to plasma in C57BL/6 mouse after 30 mins; type: ADME; details: blood and plasma
Method in brief: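 Pooled heparinized whole blood from male C57BL/6 mice was spiked at 0.1, 1, 10 and 100 μM final, in triplicate, and incubated at 37°C for 30 min with mixing every 5 min. Whole blood was sampled, and plasma was obtained by centrifugation. Both were measured by LC-MS/MS, and the ratio was calculated from the whole-blood and plasma concentrations.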

[25] = Drug uptake in C57BL/6 mouse retina at 10 mg/kg, iv as single dose measured at 24 hrs; type: ADME, organism-based; parameters: dose 10 mg/kg, route intravenous; details: in vivo; method in brief: as §2
Intestine [26] = assay: Drug uptake in C57BL/6 mouse intestine at 10 mg/kg, iv as single dose measured at 24 hrs; type: ADME, organism-based; parameters: dose 10 mg/kg, route intravenous; details: in vivo
[27] = Drug uptake in C57BL/6 mouse retina at 50 to 200 mg/kg, po as single dose measured at 2 hrs; type: ADME, organism-based; parameters: dose 50-200 mg/kg, route oral; details: in vivo
Muscle tissue [28] = assay: Drug uptake in C57BL/6 mouse muscle at 10 mg/kg, iv as single dose measured at 24 hrs; type: ADME, organism-based; parameters: dose 10 mg/kg, route intravenous; details: in vivo

Drug uptake (Plasma [1]): Not Active | Drug uptake [2]: Not Active | Drug uptake (Lung [3]): Active | Drug uptake (Plasma [4]): Active | Drug uptake (Liver [5]): Not Active | Drug uptake (Spleen [6]): Not Active | Drug uptake [7]: Active | Drug uptake (Liver [8]): Active | Drug uptake [9]: Not Active | Drug uptake (Lung [10]): Not Active | Drug uptake (Brain [11]): Not Active | Drug uptake (Bone marrow [12]): Not Active | Drug uptake (Spleen [13]): Active | Drug uptake [14]: Active | Drug uptake (Muscle tissue [15]): Active | fraction unbound at 24 h, 300 µM [16]: 0.118 | Drug uptake [17]: Not Active | Drug uptake [18]: Not Active | fraction unbound at 24 h, 0.1 µM [19]: 0.007 | Drug uptake (Brain [20]): Not Active | Drug uptake (Bone marrow [21]): Not Active | Drug uptake (Intestine [23]): Active | blood plasma ratio at 0.5 h [24]: 0.7 | Drug uptake [25]: Not Active | Drug uptake (Intestine [26]): Not Active | Drug uptake [27]: Active | Drug uptake (Muscle tissue [28]): Not Active
Structure (SMILES): COc1ccc(C2=N[C@@H](c3ccc(Cl)cc3)[C@@H](c3ccc(Cl)cc3)N2C(=O)N2CCNC(=O)C2)c(OC(C)C)c1 [NUTLIN-3]
IC50 [22]: 5.56 µM
